From PubChem
HKDC1 inh = HKDC1 (human) hexokinase inhibition | Q2TB90 | recombinant HKDC1, G6PDH/diaphorase resazurin coupled fluorescence | inhibition, % at 20 µM | hit rate 0.16% among 340,000;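 active = inhibition above about 35% when tested at 20 µM, limit read from the data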;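 also: plate controls were DMSO wells with enzyme for no effect and DMSO wells lacking enzyme for full effect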
Target sequence (Q2TB90 whole entry, looked up): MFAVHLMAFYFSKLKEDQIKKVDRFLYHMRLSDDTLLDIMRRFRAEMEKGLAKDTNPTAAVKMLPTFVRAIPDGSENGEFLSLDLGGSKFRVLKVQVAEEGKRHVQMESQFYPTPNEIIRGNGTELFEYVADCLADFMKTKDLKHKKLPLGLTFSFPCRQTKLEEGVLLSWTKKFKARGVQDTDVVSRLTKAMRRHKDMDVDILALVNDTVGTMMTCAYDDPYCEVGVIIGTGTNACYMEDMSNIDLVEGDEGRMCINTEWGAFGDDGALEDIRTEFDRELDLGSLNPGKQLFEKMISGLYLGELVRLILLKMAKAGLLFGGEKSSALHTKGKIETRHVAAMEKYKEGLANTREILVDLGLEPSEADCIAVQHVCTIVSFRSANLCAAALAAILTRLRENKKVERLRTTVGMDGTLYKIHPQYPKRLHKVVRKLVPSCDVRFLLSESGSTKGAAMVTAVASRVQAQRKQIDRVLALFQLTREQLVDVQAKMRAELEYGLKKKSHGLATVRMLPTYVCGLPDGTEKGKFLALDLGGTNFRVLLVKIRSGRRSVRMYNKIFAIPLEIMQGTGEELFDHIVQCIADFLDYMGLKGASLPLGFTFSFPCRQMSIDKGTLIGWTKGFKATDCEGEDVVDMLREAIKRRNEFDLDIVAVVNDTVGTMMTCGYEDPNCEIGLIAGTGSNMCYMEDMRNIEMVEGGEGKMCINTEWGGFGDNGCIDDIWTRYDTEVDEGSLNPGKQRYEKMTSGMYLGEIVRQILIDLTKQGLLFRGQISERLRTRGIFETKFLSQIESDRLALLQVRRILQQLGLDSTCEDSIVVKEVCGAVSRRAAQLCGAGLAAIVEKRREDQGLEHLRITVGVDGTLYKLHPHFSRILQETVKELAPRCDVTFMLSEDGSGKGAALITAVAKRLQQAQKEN
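System: Recombinant HKDC1 hexokinase | Amount: HKDC1 at 5 µg/mL | Reagent: Glucose with 1 mM ATP | Doses: Single 20 µM dose | Incubation: Reaction time 90 min, room temperature, protected from light | Signal: Coupled resazurin fluorescence, excitation 525 nm, emission 613 nm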
ABHD5-PLIN5 inh = ABHD5-PLIN5 protein interaction inhibition | Q00G26+Q8WTS1 | Split G. princeps luciferase complementation, luminescence, 4 h | inhibition, % at 4 µM | hit rate 0.78% among 360,000;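 active = inhibition above the mean inhibition across every tested compound plus 3 SD, cut at about 22% in these data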;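 also: 0% = DMSO only wells and the 100% control is not disclosed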
PfGluPho inh = PfG6PD (Plasmodium falciparum) enzyme inhibition; PfGluPho enzyme, NADPH resazurin-diaphorase fluorescence; AID 504690; inhibition, % at 20 µM; hit rate 0.78% among 350,000;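 active = inhibition reaching at least a set limit at 20 µM in the primary screen, cut at about 59% in these data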;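 also: 0% = DMSO wells with substrate and 100% = DMSO wells lacking glucose-6-phosphate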
Exocytosis inh = lytic granule exocytosis inhibition; TALL-104 LAMP-1 surface exposure, flow cytometry; cells stimulated with thapsigargin and PMA; inhibition, % at 10 µM; hit rate 0.66% among 360,000;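 active = inhibition above about 55%, limit read from the data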
HKDC1 act conf2 = HKDC1 (human) activation, single-dose confirmed; shares compounds with HKDC1 inh; recombinant HKDC1, G6PDH/diaphorase resazurin fluorescence; active compounds read low; AID 504708; hit rate 14% among 740; inhibition, % at 20 µM;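 active = inhibition at or below a set negative limit, negative inhibition meaning the enzyme was activated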
PfG6PD confirm = PfG6PD inhibition, single-dose confirmed | shares compounds with PfGluPho inh | recombinant PfGluPho, NADPH-diaphorase-resazurin fluorescence | inhibition, % at 20 µM | hit rate 34% among 2,400 | AID 504753;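 active = inhibition of at least 50% at 20 µM in any single replicate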;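 also: 0% = DMSO with substrate and 100% = DMSO lacking glucose-6-phosphate substrate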
Diaphorase 10uM = counter-screen for P. falciparum G6PD inhibitors: diaphorase inhibitors, oxidizers | shares compounds with PfGluPho inh | diaphorase-coupled resazurin reduction, fluorescence, NADPH 10 uM | inhibition, % at 20 µM | hit rate 39% among 820 | AID 504862;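 active = average inhibition reaching 50% or more with the compound at 20 µM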;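 also: resorufin red fluorescence formed as diaphorase reduces resazurin using NADPH; 0% = DMSO with enzyme and 100% = DMSO without enzyme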
Diaph ctr 30uM = diaphorase inhibition or oxidation at 30 uM NADPH | inhibition, % at 20 µM | Diaphorase/resazurin coupled assay, resorufin fluorescence | hit rate 29% among 820 | shares compounds with PfGluPho inh;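 active = inhibition averaging 50% or more, tested at 20 µM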;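 also: 0% = DMSO with enzyme and 100% = DMSO wells lacking diaphorase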
ABHD5-PLIN5 conf = confirmation of human ABHD5-PLIN5 interaction inhibitors. biochemical ABHD5-PLIN5 interaction, luminescence. inhibition, % at 4 µM. shares compounds with ABHD5-PLIN5 inh. hit rate 67% among 2,200; in the data active = inhibition above about 23%;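 also: 0% = DMSO vehicle wells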
HNF4 counter = HNF4 split-luciferase signal hit, counter-screen; inhibition, % at 4 µM; hit rate 77% among 2,200; shares compounds with ABHD5-PLIN5 inh; HNF4 dimerization, luminescence, biochemical;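 active = mean inhibition across replicate wells exceeding the computed hit threshold, cut at about 13% in these data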;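 also: light from luciferase halves that rejoin when HNF4 fusion proteins dimerize; 0% = DMSO only wells and the 100% control is not given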
* hit, by the source's call; . = not tested or not shown. Compounds with a hit are over-represented: about 2.2% of the library has one in this group of screens.

SMILES	HKDC1 inh	ABHD5-PLIN5 inh	PfGluPho inh	Exocytosis inh	PfG6PD confirm	Diaphorase 10uM	Diaph ctr 30uM	others
Cc1nnc(SCc2nc3ccccc3c(=O)n2-c2ccccc2Cl)n1N	-12.4	1.3	-0.1	-0.3	.	.	.
CCCCOC1OCN(C2CCCCC2)CC1(C)C (centres undefined)	.	-2.0	-11.6	-3.6	.	.	.
O=C(O)CC1OCC=C2CN3CCC45c6ccccc6NC4C1C2CC35 (centres undefined)	-5.1	-5.6	-14.3	-2.5	.	.	.
C[C@]12CC[C@H]3[C@@H](CCC4=CC(=O)CC[C@@H]43)[C@@H]1CC[C@@H]2O	0.3	9.1	1.9	5.4	.	.	.
Cc1nc2c(=O)n(C)c(=O)nc-2n(C)n1	17.5	-47.4	120.2*	10.3	109.2*	98.3*	102.4*
CCn1c(C)c(C(=O)Nc2ccc(OC)cc2)c2cc(OC)ccc21	-0.3	0.3	66.3*	-7.5	25.5	.	.
C=C1C(=O)O[C@@H]2C[C@@H](C)[C@@H]3C=CC(=O)[C@@]3(C)[C@@H](OC(=O)CC(=O)O[C@H]3[C@@H]4C(=C)C(=O)O[C@@H]4C[C@@H](C)[C@@H]4C=CC(=O)[C@]43C)[C@H]12	16.2	99.4*	68.2*	8.4	55.9*	-6.4	-2.9
COc1ccc(OC)c(N2C(=O)NC(=O)/C(=C/c3ccc([N+](=O)[O-])s3)C2=O)c1	6.2	10.5	62.4*	0.4	38.3	.	.
CCC(=NCCO)c1c(O)n(-c2ccc(Cl)cc2)c(=O)[nH]c1=O	0.4	0.9	-4.0	-1.5	.	.	.
CN(C)c1ccc(C=C2C(=O)NC(=O)NC2=O)cc1	-6.1	-31.1	26.3	-0.5	.	.	.
COc1cc(/C=C2\C(=O)NC(=O)N(c3ccccc3)C2=O)c([N+](=O)[O-])cc1OC	-1.1	10.3	31.2	2.2	.	.	.
O=C(c1cc(-c2ccc(Cl)cc2)n(-c2ccc(Cl)cc2Cl)n1)N1CCOCC1	-2.7	-1.8	82.4*	1.6	25.4	.	.
CNC(=O)Oc1cccc(-c2cn3cc(Cl)ccc3n2)c1	-6.8	0.1	61.2*	1.3	17.4	.	.
CNC(=O)Oc1ccc(-c2cn3cc(C)ccc3n2)cc1	16.8	10.0	62.2*	-4.0	47.4	.	.
CCCC(=O)NC1=C(N2CC2)C(=O)C(NC(=O)CCC)=C(N2CC2)C1=O	9.9	0.5	81.2*	-0.2	93.5*	84.9*	81.5*
C[C@]12CC[C@@H]3c4ccc(O)c(O)c4CC[C@H]3[C@@H]1CC[C@@H]2O	1.4	5.6	99.7*	3.6	93.2*	8.4	22.7
O=c1c2ccccc2[se]n1-c1ccccc1	-115.9	80.6*	126.9*	82.3*	112.7*	-22.7	-4.6	HKDC1 act conf2=5.0;ABHD5-PLIN5 conf=88.3*;HNF4 counter=109.7*
CCCCOC(=O)C1=C(N)OC2=C(C(=O)CCC2)[C@]12C(=O)N(C)c1ccccc12	1.6	7.4	4.5	3.4	.	.	.
C[C@H](N)CN1CCc2ccc(Br)cc21	2.0	5.7	-17.7	-4.9	.	.	.
COc1cc(O)c(C(=O)O)c(-c2cc(O)c(O)cc2C)c1	1.3	19.4	104.7*	2.3	107.0*	38.0	24.9
Oc1ccc(O)c2c1C1(Cl)C(Cl)=C(Cl)C2(Cl)C1(Cl)Cl	-1.8	-12.7	73.3*	1.4	12.4	.	.
CCOC(=O)C(O)(c1ccc(NC(=O)c2ccc(Cl)c(Cl)c2)cc1)C(F)(F)F (centres undefined)	-0.9	-7.1	62.4*	-6.1	-27.4	.	.
COc1ccccc1NC1(C#N)CCCCC1	-2.7	3.0	-7.1	-2.5	.	.	.
Nc1ccc(C2(c3ccc(N)cc3)c3ccccc3-c3ccccc32)cc1	-1.2	3.7	-18.7	-1.4	.	.	.
COc1ccc(CNC(C)Cc2cccs2)cc1 (centres undefined)	-3.9	-6.3	7.6	1.2	.	.	.
SMILES	HKDC1 inh	ABHD5-PLIN5 inh	PfGluPho inh	Exocytosis inh	PfG6PD confirm	Diaphorase 10uM	Diaph ctr 30uM	others
COC(=O)C1=C(C(=O)OC)SC2(S1)C(C(=O)OC)=C(C(=O)OC)Sc1c2ssc1=O	-108.7	90.7*	86.4*	100.1*	60.3*	-2.4	-3.3	HKDC1 act conf2=-88.9*;ABHD5-PLIN5 conf=101.8*;HNF4 counter=111.7*
CN(C)c1ccc(C=C2C(=O)NC(=S)NC2=O)cc1	-4.2	4.8	68.8*	-9.3	41.0	.	.
CC12Nc3ccccc3C(=O)N1Cc1cnnn1-c1ccccc12 (centres undefined)	.	2.8	.	-7.0	.	.	.
CC1=NN=C(c2ccc(N)cc2)c2cc3c(cc2C1)OCO3	14.5	-3.4	44.2	20.0	9.3	.	.
Clc1cccc(CN2CCCCC2c2cccnc2)c1 (centres undefined)	14.0	12.2	3.4	-8.3	.	.	.
O=C1NCN(c2ccccc2)C12CCN(C(CCc1ccccc1)c1nnnn1-c1ccc3c(c1)OCCO3)CC2 (centres undefined)	.	-0.7	.	-3.4	.	.	.
COC(=O)C12CCc3c(ccc4cc(OC)ccc34)C1=CC(=O)C2 (centres undefined)	0.1	4.9	71.3*	-2.1	28.1	.	.
c1ccc(-c2nc(N3CCOCC3)s[n+]2-c2ccccc2)cc1	-12.1	-12.3	59.1*	3.7	72.8*	-23.7	-24.9
CN1CC[C@@]2(C)c3cc(O)ccc3N(C)[C@@H]12	33.5	2.5	83.2*	0.6	103.6*	74.3*	47.8	HKDC1 act conf2=17.4
CN1CCN(/N=C/c2c(O)n(Cc3ccc(F)cc3)c(=O)[nH]c2=O)CC1	-3.8	1.0	-6.8	-1.1	.	.	.
Nc1ccc2c3c(cccc13)-c1ccccc1-2	7.3	-15.1	79.5*	0.5	81.7*	-15.6	-7.6
NC1CCc2cc(O)c(O)cc2C1 (centres undefined)	-0.8	2.2	69.1*	-6.7	75.6*	-2.2	5.8
COC(=O)C1=C(c2ccc(OCc3ccccc3)cc2)C[C@@H]2CC[C@H]1N2C(=O)NCc1ccc([N+](=O)[O-])cc1	-2.7	-8.8	5.1	0.2	.	.	.
COc1ccc(OC)c(N2Cc3ccccc3C2=N)c1	-1.1	0.3	13.9	-0.9	.	.	.
O=C(CCC(=O)N1CCC2(CC1)OCCO2)Nc1nnc(C2CCCCC2)s1	-2.8	-0.5	-6.7	-0.3	.	.	.
O=C1Nc2ccc(Br)cc2C(c2ccc(Cl)cc2)=NC1O (centres undefined)	4.8	5.1	99.5*	-37.0	75.1*	83.3*	66.8*
O=C(NC1CCCCC1)N1Cc2ccccc2-n2nncc2C1	-0.8	1.9	1.4	-2.0	.	.	.
O=C(c1cc([N+](=O)[O-])ccc1N1CCNCC1)N1CCOCC1	-8.8	-0.3	7.0	29.2	.	.	.
